{"source": "ChEMBL document CHEMBL1250544", "about": "“Diversity-oriented synthesis of cyclic acyldepsipeptides leads to the discovery of a potent antibacterial agent” (2010)", "key": {"Staphylococcus aureus [1]": {"tested_on": "Staphylococcus aureus", "test": "Antimicrobial activity against methicillin-susceptible Staphylococcus aureus ATCC 3556 after 24 hrs by broth microdilution assay", "format": "functional", "procedure,_shortened": "(§1)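 CLSI broth microdilution run in duplicate. Compounds were dissolved in DMSO and serially diluted twofold in cation-adjusted Mueller–Hinton broth (25 µg/mL calcium, 12.5 µg/mL magnesium). Inoculum was verified by colony counts on tryptic soy agar. MIC was the lowest concentration visually inhibiting >99% of colonies.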"}, "Staphylococcus aureus [2]": {"tested_on": "Staphylococcus aureus", "test": "Antimicrobial activity against methicillin-resistant Staphylococcus aureus from blood after 24 hrs by broth microdilution assay", "format": "functional", "procedure,_shortened": "(§2)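 CLSI broth microdilution in duplicate on clinical isolates from Veterans Affairs Medical Center patients. Compounds were dissolved in DMSO and serially diluted twofold in cation-adjusted Mueller–Hinton broth (25 µg/mL Ca, 12.5 µg/mL Mg). Inoculum was verified by colony counts on tryptic soy agar. MIC is the lowest concentration visually inhibiting >99%.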"}, "Enterococcus faecium": {"tested_on": "Enterococcus faecium", "test": "Antimicrobial activity against vancomycin-resistant Enterococcus faecium clinical isolate obtained from tissue after 24 hrs by broth microdilution assay", "format": "functional", "procedure,_shortened": "as §2"}, "Enterococcus faecalis [3]": {"tested_on": "Enterococcus faecalis", "test": "Antimicrobial activity against vancomycin-resistant Enterococcus faecalis clinical isolate obtained from rectal swab after 24 hrs by broth microdilution assay"}, "Enterococcus faecalis [4]": {"tested_on": "Enterococcus faecalis", "test": "Antimicrobial activity against Enterococcus faecalis clinical isolate obtained from rectal swab after 24 hrs by broth microdilution assay", "format": "functional", "procedure,_shortened": "as §1"}, "Enterococcus faecalis [5]": {"tested_on": "Enterococcus faecalis", "test": "Antimicrobial activity against Enterococcus faecalis ATCC 29212 after 24 hrs by broth microdilution assay", "format": "functional", "settings": "ATCC 29212, 24 h", "procedure,_shortened": "as §1"}, "[6]": {"settings": "Staphylococcus aureus, ATCC 3556, 24 h, read-out: MIC"}, "[7]": {"settings": "Staphylococcus aureus, 24 h, read-out: MBC"}}, "data": [{"molecule": "CCCC/C=C/C(=O)N[C@@H](Cc1cccc(F)c1)C(=O)N[C@@H]1COC(=O)[C@@H]2CCCN2C(=O)[C@H](C)NC(=O)[C@H]2CCCCN2C(=O)[C@@H]2CCCN2C1=O", "values": [{"measurement": "MIC", "setting": "Staphylococcus aureus [1]; [6]", "result": "> 312", "unit": "µg/mL"}, {"measurement": "MBC", "setting": "Staphylococcus aureus [2]; [7]", "result": "> 312", "unit": "µg/mL"}]}, {"molecule": "CCCC/C=C/C(=O)N[C@@H](Cc1cccc(F)c1)C(=O)N[C@@H]1COC(=O)[C@@H]2CCCN2C(=O)[C@H](C)NC(=O)[C@H]2CC(C)CCN2C(=O)[C@@H]2CCCN2C1=O", "note": "(some centres undefined)", "values": [{"measurement": "MIC", "setting": "Staphylococcus aureus [1]; [6]", "result": "> 156", "unit": "µg/mL"}]}, {"molecule": "CCCC/C=C/C(=O)N[C@@H](Cc1cccc(F)c1)C(=O)N[C@@H]1COC(=O)[C@@H]2CCCN2C(=O)[C@H](C)NC(=O)C2(CCC2)N(C)C(=O)[C@@H]2CCCN2C1=O", "values": [{"measurement": "MIC", "setting": "Staphylococcus aureus [1]", "result": ">312", "unit": "µg/mL"}, {"measurement": "MIC", "setting": "Staphylococcus aureus [1]; [6]", "result": 312, "unit": "µg/mL"}, {"measurement": "MBC", "setting": "Staphylococcus aureus [2]; [7]", "result": "> 312", "unit": "µg/mL"}]}, {"molecule": "CCCC/C=C/C(=O)N[C@@H](Cc1cccc(F)c1)C(=O)N[C@@H]1COC(=O)[C@@H]2CCCN2C(=O)[C@H](C)NC(=O)[C@@H]2CC(C)CCN2C(=O)[C@@H]2CCCN2C1=O", "note": "(some centres undefined)", "values": [{"measurement": "MBC", "setting": "Enterococcus faecium", "result": 0.08, "unit": "µg/mL"}, {"measurement": "MIC", "setting": "Enterococcus faecium", "result": 0.04, "unit": "µg/mL"}, {"measurement": "MBC", "setting": "Enterococcus faecalis [3]", "result": 0.04, "unit": "µg/mL"}, {"measurement": "MIC", "setting": "Enterococcus faecalis [3]", "result": 0.04, "unit": "µg/mL"}, {"measurement": "MIC", "setting": "Staphylococcus aureus [1]; [6]", "result": 0.6, "unit": "µg/mL"}, {"measurement": "MBC", "setting": "Enterococcus faecalis [4]", "result": 0.04, "unit": "µg/mL"}, {"measurement": "MIC", "setting": "Enterococcus faecalis [4]", "result": 0.02, "unit": "µg/mL"}, {"measurement": "MBC", "setting": "Enterococcus faecalis [5]", "result": 0.08, "unit": "µg/mL"}, {"measurement": "MIC", "setting": "Enterococcus faecalis [5]", "result": 0.04, "unit": "µg/mL"}]}, {"molecule": "CCCC/C=C/C(=O)N[C@@H](Cc1cccc(F)c1)C(=O)N[C@@H]1COC(=O)[C@@H]2CCCN2C(=O)[C@H](C)NC(=O)C2(CCCCC2)N(C)C(=O)[C@@H]2CCCN2C1=O", "values": [{"measurement": "MBC", "setting": "Staphylococcus aureus [2]; [7]", "result": "> 312", "unit": "µg/mL"}]}, {"molecule": "CCCC/C=C/C(=O)N[C@@H](Cc1cccc(F)c1)C(=O)N[C@@H]1COC(=O)[C@@H]2CCCN2C(=O)[C@H](C)NC(=O)[C@@H]2CCCCN2C(=O)[C@@H]2CCCN2C1=O", "values": [{"measurement": "MBC", "setting": "Enterococcus faecium", "result": 0.08, "unit": "µg/mL"}, {"measurement": "MIC", "setting": "Enterococcus faecium", "result": 0.08, "unit": "µg/mL"}, {"measurement": "MBC", "setting": "Enterococcus faecalis [3]", "result": 0.04, "unit": "µg/mL"}, {"measurement": "MIC", "setting": "Enterococcus faecalis [3]", "result": 0.04, "unit": "µg/mL"}, {"measurement": "MIC", "setting": "Staphylococcus aureus [1]", "result": 1.25, "unit": "µg/mL"}, {"measurement": "MIC", "setting": "Staphylococcus aureus [1]; [6]", "result": 1.25, "unit": "µg/mL"}, {"measurement": "MBC", "setting": "Enterococcus faecalis [4]", "result": 0.04, "unit": "µg/mL"}, {"measurement": "MIC", "setting": "Enterococcus faecalis [4]", "result": 0.04, "unit": "µg/mL"}, {"measurement": "MBC", "setting": "Enterococcus faecalis [5]", "result": 1.25, "unit": "µg/mL"}, {"measurement": "MIC", "setting": "Enterococcus faecalis [5]", "result": 0.16, "unit": "µg/mL"}, {"measurement": "MBC", "setting": "Staphylococcus aureus [2]", "result": 1.25, "unit": "µg/mL"}, {"measurement": "MBC", "setting": "Staphylococcus aureus [2]; [7]", "result": 1.25, "unit": "µg/mL"}]}, {"molecule": "CCCC/C=C/C(=O)N[C@@H](Cc1cccc(F)c1)C(=O)N[C@@H]1COC(=O)[C@@H]2CCCN2C(=O)[C@H](C)NC(=O)C2(CCCC2)N(C)C(=O)[C@@H]2CCCN2C1=O", "values": [{"measurement": "MBC", "setting": "Staphylococcus aureus [2]; [7]", "result": "> 312", "unit": "µg/mL"}]}]}
